As a reminder, the Kd is the free concentration of one partner at which half of the binding sites on the other are occupied at equilibrium, for simple one-to-one binding.

Holding throughout (experiment): Isothermal titration calorimetry
Holding throughout (type): binding
Settings in all cases: read-out: Values shown are Kd
For orientation: Isothermal titration calorimetry measures the heat released or taken up as one component is titrated into another.

The target of one assay is UEA-1. In a few lines:
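Commercial UEA-1 lectin was dialysed overnight into the ITC buffer, and lyophilised glycans were dissolved in the dialysate. Cell concentration was set by A280 with a calculated extinction coefficient. Titration used 16 injections of 2.45 μL (1 s duration, 180 s spacing) at 5 μCal reference power. Integrated peaks were fitted to a single-site model to give Kd and ΔH.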

A further assay concerns the target RBC36. In a few lines: (§1)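 N-terminally His6-tagged VLR ectodomains were expressed in Hi5 insect cells or by transient transfection of 293S cells, then purified by Ni-NTA and Superdex75 size exclusion. Protein was dialysed overnight into the ITC buffer, and lyophilised glycans were dissolved in the dialysate. Cell concentration was set by A280 with calculated extinction coefficients. Titration used 16 injections of 2.45 μL (1 s each, 180 s apart) at 5 μCal reference power. The single-site fit gave Kd and ΔH.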

The target of a further assay is Tn4-22. Put shortly:
as §1

The target in the next assay is O13. Put shortly:
as §1

`C[C@@H]1O[C@@H](O[C@H]2[C@H](O[C@H]3[C@H](O)[C@@H](O)C(O)O[C@@H]3CO)O[C@H](CO)[C@H](O)[C@@H]2O)[C@@H](O)[C@H](O)[C@@H]1O` (stereo partly drawn) [2′-fucosyllactose, 2′-fucosyllactose, Fucα1-2Galβ1-4Glc]: the Kd at UEA-1 is 12.5 µM; on RBC36 it was 57.1 µM.
Regarding `CC(=O)N[C@H]1C(O)O[C@H](CO)[C@@H](O[C@@H]2O[C@H](CO)[C@H](O)[C@H](O)[C@H]2O[C@@H]2O[C@@H](C)[C@@H](O)[C@@H](O)[C@@H]2O)[C@@H]1O` (stereo partly drawn) [H-trisaccharide, blood group H-trisaccharide type II, Fucα1-2Galβ1-4GlcNAc], the Kd on Tn4-22 turned out to be 6.9 µM; on UEA-1 it was 8.1 µM; at O13 it was 2.6 µM; on RBC36, 8.3 µM.
For `CC(=O)N[C@H]1[C@H](O[C@H]2[C@@H](O)[C@@H](CO)O[C@@H](O[C@H]3[C@H](O)[C@@H](O)C(O)O[C@@H]3CO)[C@@H]2O)O[C@H](CO)[C@@H](O[C@@H]2O[C@H](CO)[C@H](O)[C@H](O)[C@H]2O)[C@@H]1O` (stereo partly drawn) [LNnT, lacto-N-neotetraose, Galβ1-4GlcNAcβ1-3Galβ1-4Glc], the results for the Kd at Tn4-22 and at O13 were 16.2 µM and 160 µM, respectively.
On to `CC(=O)N[C@H]1C(O)O[C@H](CO)[C@@H](O[C@@H]2O[C@H](CO)[C@H](O)[C@H](O)[C@H]2O[C@@H]2O[C@@H](C)[C@@H](O)[C@@H](O)[C@@H]2O)[C@@H]1O[C@@H]1O[C@@H](C)[C@@H](O)[C@@H](O)[C@@H]1O` (stereo partly drawn) [Lewis-Y, Lewis-Y antigen tetrasaccharide, Fucα1-2Galβ1-4(Fucα1-3)GlcNAc], for which, on UEA-1, the Kd is 19.8 µM.

Source of the values: paper PMC5677568 (Structure (London, England : 1993), 2017).
